Measured values published in ChEMBL document CHEMBL4765350, “Receptor-interacting protein kinase 2 (RIPK2) and nucleotide-binding oligomerization domain (NOD) cell signaling inhibitors based on a 3,5-diphenyl-2-aminopyridine scaffold” (Eur J Med Chem, 2020).
The source made the active and inactive calls. No cut-off for these calls is given here.

How the values were obtained:
[1] = biological target: T1, Receptor-interacting serine/threonine-protein kinase 2 (Homo sapiens, UniProt O43353); assay: Inhibition of recombinant human RIPK2 incubated for 2 hr by ADP-Glo assay
T1 sequence (O43353 whole entry): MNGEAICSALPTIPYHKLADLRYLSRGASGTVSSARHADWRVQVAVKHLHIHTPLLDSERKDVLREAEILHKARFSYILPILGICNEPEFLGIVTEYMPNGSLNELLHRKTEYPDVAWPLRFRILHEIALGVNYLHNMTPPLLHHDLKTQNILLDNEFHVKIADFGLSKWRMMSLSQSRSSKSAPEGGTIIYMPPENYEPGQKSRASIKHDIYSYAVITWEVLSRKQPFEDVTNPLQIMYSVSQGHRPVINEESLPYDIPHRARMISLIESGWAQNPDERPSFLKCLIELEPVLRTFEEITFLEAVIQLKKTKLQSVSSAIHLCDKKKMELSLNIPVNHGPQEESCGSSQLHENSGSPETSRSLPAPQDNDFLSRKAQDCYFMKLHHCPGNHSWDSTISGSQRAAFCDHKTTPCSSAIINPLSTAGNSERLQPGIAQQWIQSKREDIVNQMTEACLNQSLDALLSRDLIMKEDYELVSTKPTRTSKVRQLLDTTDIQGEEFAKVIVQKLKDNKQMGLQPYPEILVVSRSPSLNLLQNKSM
Procedure, shortened: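 IC50 values reported as the mean of two or three determinations ± standard deviation.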

[2] = biological target: T2, Activin receptor type-1 (Homo sapiens) (UniProt Q04771); assay: Inhibition of human ALK2 using casein as substrate at 10 uM in presence of 10 uM [gamma33P] ATP by kinase assay
T2 sequence (whole entry): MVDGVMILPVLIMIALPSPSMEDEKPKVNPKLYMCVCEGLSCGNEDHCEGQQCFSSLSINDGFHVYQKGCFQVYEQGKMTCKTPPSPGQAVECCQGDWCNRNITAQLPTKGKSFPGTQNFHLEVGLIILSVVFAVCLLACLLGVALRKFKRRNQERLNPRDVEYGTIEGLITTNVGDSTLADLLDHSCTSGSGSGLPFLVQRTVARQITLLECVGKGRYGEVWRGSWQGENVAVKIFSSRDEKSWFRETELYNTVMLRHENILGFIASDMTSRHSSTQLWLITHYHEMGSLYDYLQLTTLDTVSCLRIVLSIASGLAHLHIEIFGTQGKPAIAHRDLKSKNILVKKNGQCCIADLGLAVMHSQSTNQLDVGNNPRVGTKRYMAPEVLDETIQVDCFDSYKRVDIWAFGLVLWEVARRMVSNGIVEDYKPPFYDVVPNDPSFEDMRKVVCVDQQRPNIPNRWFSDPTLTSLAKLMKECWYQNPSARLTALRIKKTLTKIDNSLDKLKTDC

[3] = biological target: T1, Receptor-interacting serine/threonine-protein kinase 2; assay: Inhibition of recombinant human RIPK2 at 10 uM incubated for 2 hr by ADP-Glo assay
Activin receptor type-1 = biological target: T3, Activin receptor type-1 (Homo sapiens, UniProt Q04771); assay: Inhibition of human ALK2 using casein as substrate in presence of 10 uM [gamma33P] ATP by kinase assay
T3 sequence (Q04771 whole entry): T2 sequence (whole entry)

[4] = AUC in C57BL/6 mouse at 10 mg/kg, ip by LC-MS/MS analysis; format: ADME, organism-based; parameters: dose 10 mg/kg; conditions: in vivo
Procedure, shortened: (§1)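 Single 10 mg/kg intraperitoneal dose formulated in 6% Captisol in water, given to 8-week-old female C57BL/6 mice, n = 5 mice per group; plasma concentrations followed over time to derive PK parameters.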

[5] = Permeability of the compound by PAMPA; format: ADME
[6] = Stability in mouse liver microsomes assessed as intrinsic clearance; format: ADME, Microsome
[7] = Clearance in C57BL/6 mouse at 10 mg/kg, ip by LC-MS/MS analysis; format: ADME, organism-based; conditions: in vivo; procedure, shortened: as §1
[8] = Aqueous solubility of compound in PBS buffer at pH 7.4; format: physicochemical
Procedure, shortened: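 Solubility measured in PBS buffer at pH 7.4.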

[9] = Stability in mouse liver microsomes assessed as half life; format: ADME, Microsome
[10] = biological target: Nucleotide-binding oligomerization domain-containing protein 2 (Homo sapiens) (UniProt Q9HC29); assay: Inhibition of human NOD2 expressed in HEK293 cells coexpressing NFkappaB-SEAP reporter at 10 uM measured after 7 to 9 hrs by HEKBIue reporter assay; format: cell-based; conditions: time 7-9 hrs
Chain of Nucleotide-binding oligomerization domain-containing protein 2 (Homo sapiens) (Q9HC29 whole entry, the tested form may be a part): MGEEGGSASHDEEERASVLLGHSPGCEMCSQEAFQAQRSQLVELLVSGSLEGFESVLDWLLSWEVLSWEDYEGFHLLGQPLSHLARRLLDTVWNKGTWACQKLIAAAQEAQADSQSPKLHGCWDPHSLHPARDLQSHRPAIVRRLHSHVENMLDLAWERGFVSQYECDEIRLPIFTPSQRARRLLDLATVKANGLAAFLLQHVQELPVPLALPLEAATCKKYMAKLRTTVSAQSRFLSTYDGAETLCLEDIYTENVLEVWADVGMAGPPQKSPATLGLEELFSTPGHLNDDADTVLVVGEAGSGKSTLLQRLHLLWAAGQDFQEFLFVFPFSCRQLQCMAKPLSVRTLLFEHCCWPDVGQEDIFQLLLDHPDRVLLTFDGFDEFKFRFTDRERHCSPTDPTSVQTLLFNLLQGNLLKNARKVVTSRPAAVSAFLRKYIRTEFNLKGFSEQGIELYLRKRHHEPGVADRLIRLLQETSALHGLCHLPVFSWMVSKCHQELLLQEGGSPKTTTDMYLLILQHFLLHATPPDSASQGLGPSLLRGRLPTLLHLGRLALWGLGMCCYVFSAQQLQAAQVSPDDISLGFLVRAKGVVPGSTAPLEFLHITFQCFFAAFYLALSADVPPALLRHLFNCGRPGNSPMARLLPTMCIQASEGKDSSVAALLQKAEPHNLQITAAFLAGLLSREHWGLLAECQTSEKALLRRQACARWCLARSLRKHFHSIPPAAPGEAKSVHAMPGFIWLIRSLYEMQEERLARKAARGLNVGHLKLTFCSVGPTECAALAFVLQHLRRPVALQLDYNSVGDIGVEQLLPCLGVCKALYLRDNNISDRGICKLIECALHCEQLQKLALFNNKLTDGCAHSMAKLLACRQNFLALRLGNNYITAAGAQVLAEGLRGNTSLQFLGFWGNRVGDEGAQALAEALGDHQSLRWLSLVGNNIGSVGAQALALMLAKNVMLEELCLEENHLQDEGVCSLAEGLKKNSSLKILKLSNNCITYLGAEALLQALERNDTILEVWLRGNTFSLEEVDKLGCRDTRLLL

SMILES | IC50 [1] [nM] | inhibition [2] | IC50 (Activin receptor type-1) [nM] | also measured
CCCS(=O)(=O)Nc1cc(-c2cncc(-c3ccc(N4CCNCC4)cc3)c2)cc(F)c1OC | 27 | – | – | –
CCCS(=O)(=O)Nc1cc(-c2cc(-c3cccc(S(C)(=O)=O)c3)cnc2N)ccc1OC | 103 | inactive | – | –
CCCS(=O)(=O)Nc1cc(-c2cc(-c3ccc(N4CCNCC4)cc3)cnc2C)cc(F)c1OC | – | inactive | – | –
CCCS(=O)(=O)Nc1cc(-c2cc(-c3ccc(N4CCNCC4)cc3)cnc2N)cc(OC)c1C | – | – | 355 | inhibition [3]: inactive
CCCS(=O)(=O)N1CCc2ccc(-c3cc(-c4ccc(N5CCNCC5)cc4)cnc3N)cc21 | 185 | inactive | – | –
CC(C)Oc1cc(NS(=O)(=O)C(C)C)cc(-c2cc(-c3ccc(N4CCNCC4)cc3)cnc2N)c1 | 18 | inactive | – | –
CCCS(=O)(=O)Nc1cc(-c2cc(-c3ccc(N4CCNCC4)cc3)cnc2N)ccc1O | – | – | 387 | –
CCCS(=O)(=O)Nc1cc(-c2cc(-c3ccc(N4CCNCC4)cc3)cnc2N)cc(F)c1OC | 16 | – | 348 | AUC [4]: 2920 ng·h/mL; permeability [5]: 2.9 10^-6 cm/s; CLint [6]: 27 µL/min/mg; CL/F [7]: 59.7 mL/min/kg; solubility [8]: >= 100 uM; t1/2 [9]: 25.6 min
COc1cc(NS(=O)(=O)C(C)C)cc(-c2cc(-c3ccc(N4CCNCC4)cc3)cnc2C)c1 | 76 | – | 239 | –
COc1cc(NS(=O)(=O)C(C)C)cc(-c2cc(-c3ccc(N4CCNCC4)cc3)cnc2N)c1 | 13 | – | 11 | –
CCCS(=O)(=O)Nc1cc(-c2cc(-c3ccc(S(C)(=O)=O)cc3)cnc2N)ccc1OC | 264 | inactive | – | inhibition [10]: inactive
CCCS(=O)(=O)NCc1cc(-c2cc(-c3ccc(N4CCNCC4)cc3)cnc2N)ccc1OC | 99 | – | 145 | –
CCCS(=O)(=O)Nc1cc(-c2cc(-c3ccc(N4CCNCC4)cc3)cnc2N)cc(Cl)c1OC | 21 | – | 202 | –
CCCS(=O)(=O)Nc1cc(-c2cc(-c3ccc(N4CCNCC4)cc3)cnc2N)cc2c1OCCO2 | 520 | inactive | – | –
COc1cc(NS(C)(=O)=O)cc(-c2cc(-c3ccc(N4CCNCC4)cc3)cnc2N)c1 | 51 | – | 5 | –
CCCS(=O)(=O)Nc1cc(-c2cc(-c3cccc(N4CCNCC4)c3)cnc2N)cc(F)c1OC | 11 | – | 522 | –

SMILES | IC50 [1] [nM] | inhibition [2] | IC50 (Activin receptor type-1) [nM] | also measured
CCCS(=O)(=O)Nc1cc(OC)cc(-c2cc(-c3ccc(N4CCNCC4)cc3)cnc2N)c1 | 14 | – | 9 | –
COc1cc(NS(=O)(=O)c2ccccc2)cc(-c2cc(-c3ccc(N4CCNCC4)cc3)cnc2N)c1 | 23 | – | 5 | –
CCS(=O)(=O)Nc1cc(OC)cc(-c2cc(-c3ccc(N4CCNCC4)cc3)cnc2C)c1 | 127 | – | 86 | –
CCOc1cc(NS(=O)(=O)C(C)C)cc(-c2cc(-c3ccc(N4CCNCC4)cc3)cnc2N)c1 | 21 | – | 299 | –
COc1cc(NS(C)(=O)=O)cc(-c2cc(-c3ccc(N4CCNCC4)cc3)cnc2C)c1 | 296 | – | 31 | –
COc1cc(-c2cc(-c3ccc(N4CCNCC4)cc3)cnc2C)cc(OC)c1OC | 100 | – | – | inhibition [10]: inactive
CCCS(=O)(=O)Nc1cc(-c2cc(-c3ccc(N4CCNCC4)cc3)cnc2N)cc(OC)c1OC | – | – | 57 | –
CCCS(=O)(=O)N1CCOc2ccc(-c3cc(-c4ccc(N5CCNCC5)cc4)cnc3N)cc21 | 78 | inactive | – | –
CCCS(=O)(=O)Nc1cc(-c2cc(-c3ccccc3S(C)(=O)=O)cnc2N)ccc1OC | – | inactive | – | inhibition [10]: inactive; inhibition [3]: inactive
COc1cc(-c2cc(-c3ccc(N4CCNCC4)cc3)cnc2N)cc(F)c1OC | – | – | 29 | –
CCCS(=O)(=O)Nc1ccc(-c2cc(-c3ccc(N4CCNCC4)cc3)cnc2C)cc1OC | – | inactive | – | inhibition [3]: inactive
CCCS(=O)(=O)Nc1cc(-c2cc(-c3ccc(N4CCNCC4)cc3)cnc2N)cc(OCC)c1OC | – | inactive | – | inhibition [10]: inactive; inhibition [3]: inactive
CCCS(=O)(=O)Nc1cc(-c2cc(-c3ccc(N4CCNCC4)cc3)cnc2N)ccc1C | 102 | – | 2120 | –
CCCS(=O)(=O)Nc1cc(-c2cc(-c3ccc(N4CCNCC4)cc3)cnc2N)cc(C)c1OC | 41 | – | 395 | –
CCCS(=O)(=O)Nc1cc(-c2cc(-c3ccc(N4CCNCC4)cc3)cnc2N)ccc1OC | 32 | – | 3540 | –
CCCS(=O)(=O)Nc1cc(OC)cc(-c2cc(-c3ccc(N4CCNCC4)cc3)cnc2C)c1 | 164 | – | 108 | –
